ChEMBL document CHEMBL5107952, “Synthesis of low-molecular weight fucoidan derivatives and their binding abilities to SARS-CoV-2 spike proteins” (RSC Med Chem, 2021)

What was measured:
Type in all cases: cell-based, Severe acute respiratory syndrome coronavirus 2
[1] = (§1) Competitive inhibition of biotinylated heparin binding to His-tagged SARS-COV-2 B.1.1.7 variant recombinant spike glycoprotein del69-70/del144/N501Y/A570D/D614G/P681H/T716I/S982A/D1118H mutant expressed in Expi293F cells incubated for 120 sec by biolayer interferometry streptavidin sensor based assay
Procedure, shortened: (§2)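 Same heparin-competition BLI format with variant S proteins (B.1.1.7, B.1.351, P.1). Biotinylated heparin sat on streptavidin sensors, and S protein (1 μM) was in TBS (20 mM Tris, pH 7.4, 0.02% BSA). Bound (%) was read from the BLI signal. IC50 was fitted and converted to Ki via Cheng–Prusoff.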

[2] = (§3) Competitive inhibition of biotinylated heparin binding to His-tagged SARS-COV-2 B.1.351 variant recombinant spike glycoprotein D80A/D215G/K417N/E484K/N501Y/D614G/A701V mutant expressed in Expi293F cells incubated for 120 sec by biolayer interferometry streptavidin sensor based assay; procedure, shortened: as §2
[3] = (§4) Competitive inhibition of biotinylated heparin binding to His-tagged SARS-COV-2 P.1 variant recombinant spike glycoprotein L18F/T20N/P26S/D138Y/R190S/K417T/E484K/N501Y/H655Y/T1027I mutant expressed in Expi293F cells incubated for 300 sec by biolayer interferometry streptavidin sensor based assay; procedure, shortened: as §2
[4] = as §1, with “cells assessed as inhibition constant” for “cells”; procedure, shortened: as §2
[5] = as §3, with “cells assessed as inhibition constant” for “cells”; procedure, shortened: as §2
[6] = as §4, with “cells assessed as inhibition constant” for “cells”; procedure, shortened: as §2

SMILES: CCCCCCCCO[C@H]1O[C@@H](C)[C@@H](O[C@@H]2O[C@@H](C)[C@@H](O[C@@H]3O[C@@H](C)[C@@H](O[C@@H]4O[C@@H](C)[C@@H](OS(=O)(=O)O)[C@@H](OS(=O)(=O)O)[C@@H]4OS(=O)(=O)O)[C@@H](OS(=O)(=O)O)[C@@H]3OS(=O)(=O)O)[C@@H](OS(=O)(=O)O)[C@@H]2OS(=O)(=O)O)[C@@H](OS(=O)(=O)O)[C@@H]1OS(=O)(=O)O
- IC50 [1]: 35 µM
- IC50 [2]: 85.9 µM
- IC50 [3]: 65.6 µM
- Ki [4]: 10.1 µM
- Ki [5]: 6.67 µM
- Ki [6]: 6.98 µM
